The text below walks through data of PubChem BioAssay.

The source made the active and inactive calls.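 The calls were made as follows, unless noted: active = growth inhibition above a set limit, 3 SD over mean compound inhibition, in both replicates (cut at about 43% in these data); inconclusive = above the limit in only one replicate; inactive = at or below the limit in both replicates.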

A short description of one experiment: S. cerevisiae growth inhibition in restrictive medium, OD615, pilot screen, restrictive growth control, yeast lifespan reduction project (AID 706).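 Also: modified DeaD lifespan yeast strain shifted to restrictive glucose medium.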 To be noted: OD615, 48 h, at 10 µM, active compounds read high. In a few lines:
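material = engineered S. cerevisiae DeaD strain | buffer or medium = glucose-based CSMM-D restrictive medium | dosing = one concentration, 10 µM final, 0.25% DMSO | schedule = 4 h pre-growth plus 48 h compound exposure, 30 °C | detection = OD615 absorbance reading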
`CCCC(=O)Nc1nc2c(OC)ccc(OC)c2s1`: the growth inhibition is -5.13% (inactive).

`COc1ccc(N(CC(=O)NCc2ccccc2OC)S(=O)(=O)c2c(C)nn(C)c2C)cc1`: the growth inhibition was -16.1% (inactive).

Take `O=C(c1ccc(CS(=O)(=O)c2ccc(Br)cc2)o1)N1CCN(c2ncccn2)CC1`: the growth inhibition is -7.28% (inactive).

On to `COc1ccc(C2C(C(=O)Nc3cc(C)on3)c3ccccc3C(=O)N2C)cc1OC` (stereo not given), for which the growth inhibition was 2.73% (inactive).

`O=C(O)CC1Sc2ccccc2NC1=O` (stereo not given): the growth inhibition was 0.575% (inactive).

As to `C=CCNc1nc2c(c(=O)[nH]c(=O)n2C)n1Cc1cccc(C)c1`, the growth inhibition was 2.92% (inactive).

`CCOC(=O)C1=C(C)S/C(=C\N(C)C)C1=O`: the growth inhibition was -1.29% (inactive).

For the molecule `COc1cccc(NC(=O)CSc2ncnc3c2oc2ccccc23)c1`, the growth inhibition was 6.07% (inactive).

As for `CCCCCCNC(=O)C(C(=O)OCC)C1CCCCC1` (stereo not given), the growth inhibition was -1.5% (inactive).

Regarding `COc1ccc(-c2cc3ccccc3n2CC(O)CN2CCN(CCO)CC2)cc1` (stereo not given), the growth inhibition was -2.77% (inactive).

Take `CC(=O)c1c(Nc2ccc3c(c2)OCCO3)oc(C)cc1=O`: the growth inhibition is 0.47% (inactive).

On to `COc1ccc(-c2noc(CN3CCN(c4ccccc4)CC3)n2)cc1`, for which the growth inhibition was -10.2% (inactive).

For the molecule `O=C1CSC(=S)N1Cc1cccnc1`, the growth inhibition was 16.2% (inactive).

For `COc1ccc(NC(=O)C2CCCN2S(=O)(=O)c2ccc(F)cc2)cc1` (stereo not given), the growth inhibition is -12.7% (inactive).

For the molecule `CCCCCCn1c(CN2CCN(CCO)CC2)nc2c1c(=O)n(C)c(=O)n2C`, the growth inhibition was -11.2% (inactive).

For `Cc1nn(-c2ccccc2)c2sc(C(=O)n3cccn3)cc12`, the growth inhibition was -9.12% (inactive).

Turning to `Cc1cc(NC(=O)CSc2ccc3nnc(-c4ccccn4)n3n2)no1`, the growth inhibition is 10.1% (inactive).

With `COc1cccc(C2CC(c3ccc(Cl)cc3)n3nc(N)nc3N2)c1` (stereo not given), the growth inhibition was 1.46% (inactive).

`CC(=O)c1c(C)oc(C)c1CSCc1ccc(C(=O)O)o1`: the growth inhibition was 0.22% (inactive).

`CC(=O)Nc1ccc(S(=O)(=O)c2ccc(N)cc2)cc1N`: the growth inhibition was 2.46% (inactive).

For `COC(=O)C1C2C=CC3(CN(C(C)C)C(=O)C13)O2` (stereo not given), the growth inhibition is -17.2% (inactive).

Consider `CC(c1ccc(Br)cc1)N1CC23C=CC(O2)C(C(=O)O)C3C1=O` (stereo not given), for which the growth inhibition is 6.24% (inactive).

Turning to `CC(C)C(NS(=O)(=O)c1ccc2c3c(cccc13)C(=O)N2)C(=O)O` (stereo not given), the growth inhibition is -4.4% (inactive).

`CC1=C(C(=O)OCc2ccc3c(c2)OCO3)C(c2ccc(Cl)cc2)NC(=O)N1` (stereo not given): the growth inhibition was -5.46% (inactive).

As to `CCOc1ccc2[nH]c(C)c(CN3CCOCC3)c(=O)c2c1`, the growth inhibition is -5.17% (inactive).

For the molecule `CC(NC(=O)CSc1ncnc2nc[nH]c12)c1ccccc1` (stereo not given), the growth inhibition was -5.1% (inactive).

Take `CCOc1ccc(N=Cc2c(O)cc(C)oc2=O)cc1`: the growth inhibition was 8.93% (inactive).

Take `O=C(OCN1C(=O)c2ccccc2C1=O)c1ccco1`: the growth inhibition is 0.045% (inactive).

As to `O=C(Nc1cccnc1)c1cc(-c2ccc(Br)cc2)on1`, the growth inhibition is -9.79% (inactive).

Take `CN1CCN(c2ccccc2NC(=O)C(Cc2ccccc2)n2cccc2)CC1` (stereo not given): the growth inhibition was -4.39% (inactive).

`COc1ccc(NC(=O)C2CCN(S(=O)(=O)c3cccc4cccnc34)CC2)cc1OC`: the growth inhibition was 0.21% (inactive).

For the molecule `CCn1cc(C(=O)NCCCN2CCC(C)CC2)c2cc(OC)c(OC)cc2c1=O`, the growth inhibition was 6.7% (inactive).

For `COc1ccccc1NC(=O)C1C2C=CC3(CN(Cc4cccnc4)C(=O)C13)O2` (stereo not given), the growth inhibition was 4.22% (inactive).

Turning to `O=C(N1CCOCC1)N1CCN(c2ccccc2F)CC1`, the growth inhibition is 0.07% (inactive).

Turning to `CCCc1cc(=O)oc2cc3occ(C)c3cc12`, the growth inhibition was 2.5% (inactive).

As for `COc1ccccc1N1CCN(c2cc(=O)n(-c3ccc(Cl)cc3)c(=O)[nH]2)CC1`, the growth inhibition was -7.77% (inactive).

As for `COc1ccc(OC)c(S(=O)(=O)NCc2cn3c(C)csc3n2)c1`, the growth inhibition is 5.41% (inactive).

In the case of `CCOc1ccc(OCC)c(S(=O)(=O)NCc2ccc3c(c2)OCO3)c1`, the growth inhibition was -2.62% (inactive).

As to `COc1cccc(C2NC(CCSC)(C(=O)O)C3C(=O)N(C(C)C)C(=O)C23)c1O` (stereo not given), the growth inhibition is 8% (inactive).

As for `Cn1c(NC(=O)c2cc(Cl)ccc2Cl)cc(=O)n(C)c1=O`, the growth inhibition was 3.21% (inactive).

Another experiment in a line: doxorubicin toxicity protection in MRP-1 cells – H69AR cells, CellTiter-Glo, duplicate, MRP-1 activator project, pilot screen (AID 807;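 active = viability increase at or above a cutoff of the median across tested compounds plus 3 SD, cut at about 8.5% in these data, passing the limit was not always enough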;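 also: compound pretreatment 18-22 h then 72 h combined with doxorubicin; 0% = doxorubicin alone and 100% = vehicle without doxorubicin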). To be noted: H69AR viability with doxorubicin, CellTiter-Glo luminescence; at 10 µM; active compounds read high. Background: Cellular ATP, detected with luciferase, serves as a proxy for viable cell number.
On to `CCCC(=O)Nc1nc2c(OC)ccc(OC)c2s1`, for which the viability increase is -3.01% (inactive).

`COc1ccc(N(CC(=O)NCc2ccccc2OC)S(=O)(=O)c2c(C)nn(C)c2C)cc1`: the viability increase was -3.37% (inactive).

On to `O=C(c1ccc(CS(=O)(=O)c2ccc(Br)cc2)o1)N1CCN(c2ncccn2)CC1`, for which the viability increase was -4.3% (inactive).

In the case of `COc1ccc(C2C(C(=O)Nc3cc(C)on3)c3ccccc3C(=O)N2C)cc1OC` (stereo not given), the viability increase is 0.61% (inactive).

As for `O=C(O)CC1Sc2ccccc2NC1=O` (stereo not given), the viability increase was -1.79% (inactive).

For `C=CCNc1nc2c(c(=O)[nH]c(=O)n2C)n1Cc1cccc(C)c1`, the viability increase is -1.47% (inactive).

For `CCOC(=O)C1=C(C)S/C(=C\N(C)C)C1=O`, the viability increase is -0.78% (inactive).

On to `COc1cccc(NC(=O)CSc2ncnc3c2oc2ccccc23)c1`, for which the viability increase is -2.19% (inactive).

For `CCCCCCNC(=O)C(C(=O)OCC)C1CCCCC1` (stereo not given), the viability increase is -1.52% (inactive).

Take `COc1ccc(-c2cc3ccccc3n2CC(O)CN2CCN(CCO)CC2)cc1` (stereo not given): the viability increase is -3.91% (inactive).

As for `CC(=O)c1c(Nc2ccc3c(c2)OCCO3)oc(C)cc1=O`, the viability increase is -5.39% (inactive).

Take `COc1ccc(-c2noc(CN3CCN(c4ccccc4)CC3)n2)cc1`: the viability increase is -1.14% (inactive).

In the case of `O=C1CSC(=S)N1Cc1cccnc1`, the viability increase was -8.48% (inactive).

Turning to `COc1ccc(NC(=O)C2CCCN2S(=O)(=O)c2ccc(F)cc2)cc1` (stereo not given), the viability increase is -0.14% (inactive).

`CCCCCCn1c(CN2CCN(CCO)CC2)nc2c1c(=O)n(C)c(=O)n2C`: the viability increase is -4.86% (inactive).

Consider `Cc1nn(-c2ccccc2)c2sc(C(=O)n3cccn3)cc12`, for which the viability increase was -3.24% (inactive).

In the case of `Cc1cc(NC(=O)CSc2ccc3nnc(-c4ccccn4)n3n2)no1`, the viability increase was -1.04% (inactive).

As to `COc1cccc(C2CC(c3ccc(Cl)cc3)n3nc(N)nc3N2)c1` (stereo not given), the viability increase was 0.04% (inactive).

For `CC(=O)c1c(C)oc(C)c1CSCc1ccc(C(=O)O)o1`, the viability increase is -2.16% (inactive).

As to `CC(=O)Nc1ccc(S(=O)(=O)c2ccc(N)cc2)cc1N`, the viability increase is -1.15% (inactive).

Turning to `COC(=O)C1C2C=CC3(CN(C(C)C)C(=O)C13)O2` (stereo not given), the viability increase is -1.07% (inactive).

Consider `CC(c1ccc(Br)cc1)N1CC23C=CC(O2)C(C(=O)O)C3C1=O` (stereo not given), for which the viability increase was -0.16% (inactive).

On to `CC(C)C(NS(=O)(=O)c1ccc2c3c(cccc13)C(=O)N2)C(=O)O` (stereo not given), for which the viability increase is -0.28% (inactive).

Take `CC1=C(C(=O)OCc2ccc3c(c2)OCO3)C(c2ccc(Cl)cc2)NC(=O)N1` (stereo not given): the viability increase was -4.91% (inactive).

For the molecule `CCOc1ccc2[nH]c(C)c(CN3CCOCC3)c(=O)c2c1`, the viability increase was -1.13% (inactive).

Turning to `CC(NC(=O)CSc1ncnc2nc[nH]c12)c1ccccc1` (stereo not given), the viability increase was -0.99% (inactive).

Consider `CCOc1ccc(N=Cc2c(O)cc(C)oc2=O)cc1`, for which the viability increase was -2.82% (inactive).

For the molecule `O=C(OCN1C(=O)c2ccccc2C1=O)c1ccco1`, the viability increase was -2.17% (inactive).

For the molecule `O=C(Nc1cccnc1)c1cc(-c2ccc(Br)cc2)on1`, the viability increase was 0.92% (inactive).

For the molecule `CN1CCN(c2ccccc2NC(=O)C(Cc2ccccc2)n2cccc2)CC1` (stereo not given), the viability increase is -7.39% (inactive).

With `COc1ccc(NC(=O)C2CCN(S(=O)(=O)c3cccc4cccnc34)CC2)cc1OC`, the viability increase is -1.69% (inactive).

Take `CCn1cc(C(=O)NCCCN2CCC(C)CC2)c2cc(OC)c(OC)cc2c1=O`: the viability increase was -3.47% (inactive).

`COc1ccccc1NC(=O)C1C2C=CC3(CN(Cc4cccnc4)C(=O)C13)O2` (stereo not given): the viability increase was 0.16% (inactive).

For `O=C(N1CCOCC1)N1CCN(c2ccccc2F)CC1`, the viability increase is -2.64% (inactive).

As for `CCCc1cc(=O)oc2cc3occ(C)c3cc12`, the viability increase was -2.52% (inactive).

For the molecule `COc1ccccc1N1CCN(c2cc(=O)n(-c3ccc(Cl)cc3)c(=O)[nH]2)CC1`, the viability increase was -2.22% (inactive).

Take `COc1ccc(OC)c(S(=O)(=O)NCc2cn3c(C)csc3n2)c1`: the viability increase was -1.77% (inactive).

On to `CCOc1ccc(OCC)c(S(=O)(=O)NCc2ccc3c(c2)OCO3)c1`, for which the viability increase was -2.97% (inactive).

For `COc1cccc(C2NC(CCSC)(C(=O)O)C3C(=O)N(C(C)C)C(=O)C23)c1O` (stereo not given), the viability increase is 0.13% (inactive).

Take `Cn1c(NC(=O)c2cc(Cl)ccc2Cl)cc(=O)n(C)c1=O`: the viability increase is -2.52% (inactive).
